In ChEMBL document CHEMBL1133087, “Radioiodinated N-(2-diethylaminoethyl)benzamide derivatives with high melanoma uptake: structure-affinity relationships, metabolic fate, and intracellular localization” (J Med Chem, 2000):

Experiments:
[1] = system: Mus musculus; experiment: Biodistribution was studied by injecting intravenously into C57B1/6 mice bearing subcutaneously transplanted B16 melanoma after 1 hr.; assay type: ADME, organism-based; conditions: in vivo, iv
[2] = The lipophilicity was measured in an octanol/water system at pH 7.4.; assay type: physicochemical
In short: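 HPLC-purified no-carrier-added radioiodinated benzamide was added to 0.067 M phosphate buffer at pH 7.4 with an equal volume of 1-octanol. The mixture was vortexed to equilibrium, centrifuged and the phases separated. Each phase was γ-counted, with log P = log(cpm octanol/cpm buffer).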

[3] = system: Mus musculus; experiment: Biodistribution was studied by injecting intravenously into C57B1/6 mice bearing subcutaneously transplanted B16 spleen after 1 hr.; assay type: ADME, organism-based; conditions: in vivo, iv
[4] = system: Mus musculus; experiment: Biodistribution was studied by injecting intravenously into C57B1/6 mice bearing subcutaneously transplanted B16 blood after 1 hr.; assay type: ADME, organism-based; conditions: in vivo, iv
[5] = system: Mus musculus; experiment: Biodistribution was studied by injecting intravenously into C57B1/6 mice bearing subcutaneously transplanted B16 heart after 6 hr.; assay type: ADME, organism-based; conditions: in vivo, iv
[6] = system: Mus musculus; experiment: Biodistribution was studied by injecting intravenously into C57B1/6 mice bearing subcutaneously transplanted B16 muscle after 1 hr.; assay type: ADME, organism-based, Muscle tissue; conditions: in vivo, iv
[7] = system: Mus musculus; experiment: Biodistribution was studied by injecting intravenously into C57B1/6 mice bearing subcutaneously transplanted B16 muscle after 6 hr.; assay type: ADME, organism-based, Muscle tissue; conditions: in vivo, iv
[8] = system: Mus musculus; experiment: Biodistribution was studied by injecting intravenously into C57B1/6 mice bearing subcutaneously transplanted B16 […] after 6 hr.; assay type: ADME, organism-based; conditions: in vivo, iv
[9] = system: Mus musculus; experiment: Biodistribution was studied by injecting intravenously into C57B1/6 mice bearing subcutaneously transplanted B16 kidney after 1 hr.; assay type: ADME, organism-based; conditions: in vivo, iv
[10] = system: Mus musculus; experiment: Biodistribution was studied by injecting intravenously into C57B1/6 mice bearing subcutaneously transplanted B16 kidney after 6 hr.; assay type: ADME, organism-based; conditions: in vivo, iv
[11] = system: Mus musculus; experiment: Biodistribution was studied by injecting intravenously into C57B1/6 mice bearing subcutaneously transplanted B16 liver after 1 hr.; assay type: ADME, organism-based; conditions: in vivo, iv
[12] = system: Mus musculus; experiment: Biodistribution was studied by injecting intravenously into C57B1/6 mice bearing subcutaneously transplanted B16 liver after 6 hr.; assay type: ADME, organism-based; conditions: in vivo, iv
[13] = system: Mus musculus; experiment: Biodistribution was studied by injecting intravenously into C57B1/6 mice bearing subcutaneously transplanted B16 lung after 1 hr.; assay type: ADME, organism-based; conditions: in vivo, iv
[14] = system: Mus musculus; experiment: Biodistribution was studied by injecting intravenously into C57B1/6 mice bearing subcutaneously transplanted B16 lung after 6 hr.; assay type: ADME, organism-based; conditions: in vivo, iv
[15] = system: Mus musculus; experiment: Biodistribution was studied by injecting intravenously into C57B1/6 mice bearing subcutaneously transplanted B16 melanoma after 6 hr.; assay type: ADME, organism-based; conditions: in vivo, iv
[16] = system: Mus musculus; experiment: Biodistribution was studied by injecting intravenously into C57B1/6 mice bearing subcutaneously transplanted B16 blood after 6 hr.; assay type: ADME, organism-based; conditions: in vivo, iv
[17] = system: Mus musculus; experiment: Biodistribution was studied by injecting intravenously into C57B1/6 mice bearing subcutaneously transplanted B16 brain after 1 hr.; assay type: ADME, organism-based; conditions: in vivo, iv
[18] = system: Mus musculus; experiment: Biodistribution was studied by injecting intravenously into C57B1/6 mice bearing subcutaneously transplanted B16 brain after 6 hr.; assay type: ADME, organism-based; conditions: in vivo, iv
[19] = system: Mus musculus; experiment: Biodistribution was studied by injecting intravenously into C57B1/6 mice bearing subcutaneously transplanted B16 heart after 1 hr.; assay type: ADME, organism-based; conditions: in vivo, iv
[20] = system: Mus musculus; experiment: Amount of urinary radioactivity collected within 4 hr after iv injection into C57B1/6 mice was analyzed by RP-HPLC.; assay type: ADME, organism-based, Urine; conditions: in vivo
[21] = system: Mus musculus; experiment: Biodistribution was studied by injecting intravenously into C57B1/6 mice bearing subcutaneously transplanted B16 blood after 24 hr; assay type: ADME, organism-based; conditions: in vivo, iv
[22] = system: Mus musculus; experiment: Biodistribution was studied by injecting intravenously into C57B1/6 mice bearing subcutaneously transplanted B16 muscle after 24 hr.; assay type: ADME, organism-based, Muscle tissue; conditions: in vivo, iv
[23] = system: Mus musculus; experiment: Biodistribution was studied by injecting intravenously into C57B1/6 mice bearing subcutaneously transplanted B16 spleen after 24 hr.; assay type: ADME, organism-based; conditions: in vivo, iv
[24] = system: Mus musculus; experiment: Biodistribution was studied by injecting intravenously into C57B1/6 mice bearing subcutaneously transplanted B16 kidney after 24 hr.; assay type: ADME, organism-based; conditions: in vivo, iv
[25] = system: Mus musculus; experiment: Biodistribution was studied by injecting intravenously into C57B1/6 mice bearing subcutaneously transplanted B16 liver after 24 hr.; assay type: ADME, organism-based; conditions: in vivo, iv
[26] = system: Mus musculus; experiment: Biodistribution was studied by injecting intravenously into C57B1/6 mice bearing subcutaneously transplanted B16 lung after 24 hr.; assay type: ADME, organism-based; conditions: in vivo, iv
[27] = system: Mus musculus; experiment: Biodistribution was studied by injecting intravenously into C57B1/6 mice bearing subcutaneously transplanted B16 melanoma after 24 hr.; assay type: ADME, organism-based; conditions: in vivo, iv
[28] = system: Mus musculus; experiment: Biodistribution was studied by injecting intravenously into C57B1/6 mice bearing subcutaneously transplanted B16 brain after 24 hr.; assay type: ADME, organism-based; conditions: in vivo, iv
[29] = system: Mus musculus; experiment: Biodistribution was studied by injecting intravenously into C57B1/6 mice bearing subcutaneously transplanted B16 heart after 24 hr.; assay type: ADME, organism-based; conditions: in vivo, iv
[30] = system: B16; experiment: Binding of radioiodinated compound in B16 cells as a function of specific activity for blood at 1 hr after injecting at 1.5(umol/mouse).; assay type: functional
In short: (§1)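 C57Bl/6 mice carried subcutaneous B16 melanoma. Melanoma and blood radioactivity were measured by γ-counting at 1 or 6 h and expressed as % ID/g (mean, n = 3).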

[31] = system: B16; experiment: Binding of radioiodinated compound in B16 cells as a function of specific activity for blood at 1 hr after injecting at 1.5*10e-3 (uMol/mouse).; assay type: functional; in short: as §1
[32] = system: B16; experiment: Binding of radioiodinated compound in B16 cells as a function of specific activity for blood at 1 hr after injecting at 1.8*10e-6 (uMol/mouse).; assay type: functional; in short: as §1
[33] = system: B16; experiment: Binding of radioiodinated compound in B16 cells as a function of specific activity for blood at 6 hr after injecting at 1.5(umol/mouse).; assay type: functional; in short: as §1
[34] = system: B16; experiment: Binding of radioiodinated compound in B16 cells as a function of specific activity for blood at 6 hr after injecting at 1.5*10e-3 (uMol/mouse); assay type: functional; in short: as §1
[35] = system: B16; experiment: Binding of radioiodinated compound in B16 cells as a function of specific activity for blood at 6 hr after injecting at 1.8*10e-6 (uMol/mouse).; assay type: functional; in short: as §1
[36] = system: B16; experiment: Binding of radioiodinated compound in B16 cells as a function of specific activity for melanoma after 1 hr injecting at 1.8*10e-6 (uMol/mouse).; assay type: functional; in short: as §1
[37] = system: B16; experiment: Binding of radioiodinated compound in B16 cells as a function of specific activity for melanoma at 1 hr after injecting at 1.5(umol/mouse).; assay type: functional; in short: as §1
[38] = system: B16; experiment: Binding of radioiodinated compound in B16 cells as a function of specific activity for melanoma at 1 hr after injecting at 1.5*10e-3 (uMol/mouse).; assay type: functional; in short: as §1
[39] = system: B16; experiment: Binding of radioiodinated compound in B16 cells as a function of specific activity for melanoma at 6 hr after injecting at 1.5(umol/mouse).; assay type: functional; in short: as §1
[40] = system: B16; experiment: Binding of radioiodinated compound in B16 cells as a function of specific activity for melanoma at 6 hr after injecting at 1.5*10e-3 (uMol/mouse).; assay type: functional; in short: as §1
[41] = system: B16; experiment: Binding of radioiodinated compound in B16 cells as a function of specific activity for melanoma at 6 hr after injecting at 1.8*10e-6 (uMol/mouse).; assay type: functional; in short: as §1
[42] = Selectivity parameter calculated as the mean of 8 melanoma / non target tissue ratio at 1 hr postinjection; assay type: functional
In short: (§2)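 Tissue radioactivity was γ-counted as % ID/g. Selectivity (M/NTT) is the mean of the 8 melanoma/nontarget tissue ratios: blood, heart, lung, spleen, liver, kidney, muscle and brain. n = 3.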

[43] = Selectivity parameter calculated as the mean of 8 melanoma / non target tissue ratio at 6 hr postinjection; assay type: functional; in short: as §2

Row | ID/g [1] [%] | logD [2] | ID/g [3] [%] | ID/g [4] [%] | ID/g [5] [%] | ID/g [6] [%] | ID/g [7] [%] | ID/g [8] [%] | ID/g [9] [%] | ID/g [10] [%] | ID/g [11] [%] | ID/g [12] [%] | ID/g [13] [%] | ID/g [14] [%] | ID/g [15] [%] | ID/g [16] [%] | ID/g [17] [%] | ID/g [18] [%] | ID/g [19] [%] | ID [20] [%] | SMILES | other results
1 | 8.06 | 1.16 | 1.26 | 0.9 | 0.13 | 0.38 | 0.08 | 0.31 | 1.81 | 0.17 | 1.23 | 0.23 | 1.41 | 0.41 | 2.32 | 0.33 | 0.15 | 0.02 | 0.63 |  | CCN(CC)CCNC(=O)c1cc(OC)ccc1I | 
2 | 4.66 | 1.62 | 2 | 1.93 | 0.45 | 0.61 | 0.28 | 1.57 | 6.89 | 3.95 | 4.92 | 3.43 | 3.12 | 1.06 | 6.92 | 0.85 | 0.18 | 0.08 | 1.17 |  | CCN(CC)CCNC(=O)c1cc(I)c(N)cc1OC | 
3 | 21.87 | 1.78 | 6.55 | 3.3 | 1.05 | 1.37 | 0.44 | 2.09 | 5.09 | 1.97 | 8.03 | 9.86 | 5.53 | 3.02 | 23.32 | 2.56 | 0.62 | 0.19 | 2.1 | 16 | CCN(CC)CCNC(=O)c1cc(I)c(NC(C)=O)cc1OC | ID/g [21]: 0.21%; ID/g [22]: 0.03%; ID/g [23]: 0.17%; ID/g [24]: 0.4%; ID/g [25]: 3.72%; ID/g [26]: 0.25%; ID/g [27]: 16.06%; ID/g [28]: 0.02%; ID/g [29]: 0.09%
4 | 6.5 | 1.13 | 0.39 | 0.2 | 0.05 | 0.19 | 0.03 | 0.05 | 0.93 | 0.17 | 2.62 | 0.29 | 0.69 | 0.09 | 4.14 | 0.04 | 0.1 | 0.01 | 0.25 | 82 | CCN(CC)CCNC(=O)c1ccc(OC)c(I)c1 | ID/g [30]: 0.78%; ID/g [31]: 1.03%; ID/g [32]: 0.2%; ID/g [33]: 0.29%; ID/g [34]: 0.24%; ID/g [35]: 0.04%; ID/g [36]: 6.5%; ID/g [37]: 5.41%; ID/g [38]: 4.86%; ID/g [39]: 3.72%; ID/g [40]: 5.27%; ID/g [41]: 4.14%; Ratio [42]: 24; Ratio [43]: 129
